These results are taken from ChEMBL document CHEMBL1152787, “Search for MDR modulators: design, syntheses and evaluations of N-substituted acridones for interactions with p-glycoprotein and Mg2+” (Bioorg Med Chem, 2009).

As a reminder, the logP is a log measure of how a compound divides between an organic and an aqueous phase.

Molecules are shown by their SMILES.

Series [1] addresses T1, ATP-dependent translocase ABCB1 (Homo sapiens, UniProt P08183). Description: Inhibition of P-gp ATPase activity in […] DC-3F/ADX cells assessed as increase in basal activity measured by NADH level at 0.5 uM by spectrophotometric method. Type of series: cell-based. Also on record: scale not given: the % may be the effect or the level left. The note with it: Chinese hamster. A digest of the protocol:
(§1)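 P-gp basal MgATP hydrolysis in vesicle suspension, monitored continuously by spectrophotometry. ADP formation is coupled through phosphoenolpyruvate→pyruvate→lactate with NADH→NAD+ conversion, read as NADH absorbance at 340 nm in a 96-well plate. Compound stocks of 0.5, 5 and 50 µM give final well concentrations of 0.05, 0.5 and 5 µM. Run in triplicate.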

Series [2] deals with T1, ATP-dependent translocase ABCB1. Description: Inhibition of P-gp ATPase activity in […] DC-3F/ADX cells assessed as increase in basal activity measured by NADH level at 5 uM by spectrophotometric method. The format is cell-based. The note with it: Chinese hamster. Also on record: scale not given: the % may be the effect or the level left. A digest of the protocol: as §1

Series [3] has the same target. Description: Inhibition of P-gp ATPase activity in […] DC-3F/ADX cells assessed as increase in basal activity measured by NADH level at 0.05 uM by spectrophotometric method. Details: scale not given: the % may be the effect or the level left. Type of series: cell-based. The note with it: Chinese hamster. A digest of the protocol:
as §1

A short description of series [4]: Lipophilicity, log P of the compound. Type of series: physicochemical. The settings on record: octanol/water.

T1 sequence (P08183 whole entry): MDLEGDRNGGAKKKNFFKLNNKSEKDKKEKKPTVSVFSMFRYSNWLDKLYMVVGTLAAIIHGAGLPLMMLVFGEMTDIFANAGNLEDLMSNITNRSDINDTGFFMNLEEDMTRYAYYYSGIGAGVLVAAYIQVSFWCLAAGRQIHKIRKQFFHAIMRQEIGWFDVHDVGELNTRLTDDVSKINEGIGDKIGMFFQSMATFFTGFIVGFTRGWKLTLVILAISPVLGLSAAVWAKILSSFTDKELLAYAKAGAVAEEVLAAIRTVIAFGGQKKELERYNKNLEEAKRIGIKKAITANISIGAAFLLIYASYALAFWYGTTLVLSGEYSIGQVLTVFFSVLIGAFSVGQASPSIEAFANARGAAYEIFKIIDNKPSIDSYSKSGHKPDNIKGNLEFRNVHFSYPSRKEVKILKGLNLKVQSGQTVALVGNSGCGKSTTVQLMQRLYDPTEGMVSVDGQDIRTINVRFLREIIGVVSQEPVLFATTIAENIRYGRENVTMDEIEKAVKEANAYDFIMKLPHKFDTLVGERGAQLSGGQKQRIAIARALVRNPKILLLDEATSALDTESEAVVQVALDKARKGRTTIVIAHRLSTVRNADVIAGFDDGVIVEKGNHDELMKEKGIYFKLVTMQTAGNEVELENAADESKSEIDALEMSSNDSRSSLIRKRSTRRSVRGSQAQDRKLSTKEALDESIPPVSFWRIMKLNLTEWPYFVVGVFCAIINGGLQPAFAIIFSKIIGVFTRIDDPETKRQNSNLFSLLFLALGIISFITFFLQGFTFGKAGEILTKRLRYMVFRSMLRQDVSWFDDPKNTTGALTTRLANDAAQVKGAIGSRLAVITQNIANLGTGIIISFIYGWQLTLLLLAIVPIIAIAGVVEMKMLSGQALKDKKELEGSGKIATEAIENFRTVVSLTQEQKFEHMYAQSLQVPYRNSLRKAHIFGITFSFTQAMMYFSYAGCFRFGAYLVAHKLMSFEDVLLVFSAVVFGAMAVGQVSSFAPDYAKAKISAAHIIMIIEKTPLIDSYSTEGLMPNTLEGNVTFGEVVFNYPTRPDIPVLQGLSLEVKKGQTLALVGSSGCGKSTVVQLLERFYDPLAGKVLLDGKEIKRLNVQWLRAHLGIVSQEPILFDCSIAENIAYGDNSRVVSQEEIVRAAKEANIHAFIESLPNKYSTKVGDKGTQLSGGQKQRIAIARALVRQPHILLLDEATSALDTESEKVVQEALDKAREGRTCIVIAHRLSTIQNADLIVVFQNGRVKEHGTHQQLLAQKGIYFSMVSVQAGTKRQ

Consider `CC[C@]1(O)C[C@@H]2CN(CCc3c([nH]c4ccccc34)[C@@](C(=O)OC)(c3cc4c(cc3OC)N(C)[C@H]3[C@@](O)(C(=O)OC)[C@H](OC(C)=O)[C@]5(CC)C=CCN6CC[C@]43[C@@H]65)C2)C1` [VINBLASTINE], for which the Activity in series [1] came to 31%; in series [2], 35%.

`CCCNCC(O)COc1ccccc1C(=O)CCc1ccccc1` (configuration not stated) [PROPAFENONE]: the Activity in series [1] came out at 31%; in series [2], 40%.

With `COc1ccc(CCN(C)CCCC(C#N)(c2ccc(OC)c(OC)c2)C(C)C)cc1OC` (configuration not stated) [VERAPAMIL], the figures for the Activity in series [1] and in series [2] were 30% and 33%, respectively.

On to `CC(=O)[C@H]1CC[C@H]2[C@@H]3CCC4=CC(=O)CC[C@]4(C)[C@H]3CC[C@]12C` [PROGESTERONE], for which the Activity was found to be 30% in series [1] and 34% in series [2].

`CCN(CC)CC(O)Cn1c2ccccc2c(=O)c2ccccc21` (configuration not stated): the Activity in series [3] stood at 29%; in series [1] it was 32%; in series [2], 36%. In addition, in series [4], the logP was 1.98.

Take `O=c1c2ccccc2n(CC(O)CN2CCC(N3CCCCC3)CC2)c2ccccc12` (configuration not stated): the Activity is reported as 25% in series [3], 32% in series [1] and 31% in series [2]. In series [4], this compound registered a log partition coefficient (logP) of 2.56.

Regarding `O=c1c2ccccc2n(CC(O)CN2CCCC2)c2ccccc12` (configuration not stated), the Activity in series [3] worked out at 31%; in series [1], 34%; in series [2] it was 38%. In addition, in series [4], the logP came out at 1.73.

For `CC(C)N(CC(O)Cn1c2ccccc2c(=O)c2ccccc21)C(C)C` (configuration not stated), the figures for the Activity in series [3], in series [1] and in series [2] were 18%, 21% and 28%, respectively. In series [4], the logP stood at 2.58.

In the case of `O=c1c2ccccc2n(CC(O)CN2CCOCC2)c2ccccc12` (configuration not stated), the Activity was 24% in series [3], 27% in series [1] and 30% in series [2]. Also, the logP in series [4] is 1.08.

Regarding `O=c1c2ccccc2n(CC(O)CN2CCCCC2)c2ccccc12` (configuration not stated), the Activity in series [3] was 33%; in series [1], 40%; in series [2], 44%. In series [4], this compound displayed a lipophilicity (logP) of 2.14.
